Experimental data taken from ChEMBL document CHEMBL1212900, “Falcipain inhibitors: optimization studies of the 2-pyrimidinecarbonitrile lead series” (J Med Chem, 2010).
pIC50: −log10 of the molar value.

Experiments:
[1] = Inhibition of Plasmodium falciparum falcipain-3 expressed in Escherichia coli
Outline: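 Refolded recombinant enzyme from E. coli, 2 nM, in 100 mM sodium acetate pH 5.5 with 500 μM CHAPS and 10 mM DTT, DMSO up to 1%. H-D-Val-Leu-Arg-AFC at 150 μM final. Reaction started by enzyme addition; fluorescence monitored 1 h at room temperature. IC50 derived from percent activity plotted against inhibitor concentration.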

[2] = Inhibition of Plasmodium falciparum falcipain-2 expressed in Escherichia coli
Outline: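 Recombinant E. coli-expressed, refolded enzyme at 0.25 nM in 100 mM sodium acetate pH 5.5, 500 μM CHAPS, 10 mM DTT, DMSO ≤1%. Substrate H-D-Val-Leu-Arg-AFC at 30 μM final. Inhibitor dilutions mixed with substrate, enzyme added last; fluorescence followed 1 h at room temperature. IC50 from percent activity versus concentration.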

[3] = tested on: Plasmodium falciparum; test: Antiplasmodial activity against Plasmodium falciparum W2 after 48 hrs; type: functional, organism-based; conditions: W2, 48 h
Outline: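 W2 P. falciparum grown in human erythrocytes, 2% hematocrit, RPMI with 10% human serum or 0.5% AlbuMAX II; sorbitol-synchronized. Serial dilutions from DMSO stocks added at ring stage for 48 h, medium and drug renewed at 24 h. Cells fixed in 1% formaldehyde, stained with YOYO-1, parasitemia counted by flow cytometry; IC50 from percent parasitemia versus untreated controls.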

Row | pIC50 [1] | pIC50 [2] | pIC50 [3] | Structure (SMILES)
1 | 6.47 | 8.30 | 5.63 | CN1CCN(Cc2ccc(C(=O)NN(Cc3ccccc3)c3nc(C#N)ncc3Br)cc2)CC1
2 | 6.98 | 7.64 | 5.66 | CN1CCN(Cc2ccc(C(=O)NN(CCc3ccccc3)c3nc(C#N)ncc3Br)cc2)CC1
3 | 7.80 | 9.15 | 7.01 | CN1CCN(Cc2ccc(C(=O)NN(CC3CC=CC3)c3nc(C#N)ncc3Br)cc2)CC1
4 | 6.76 | 8.70 | 7.05 | CN1CCN(Cc2ccc(C(=O)NN(c3nc(C#N)ncc3Br)C3CCC3)cc2)CC1
5 | 7.96 | > 9.30 | 7.62 | CN1CCN(Cc2ccc(C(=O)NN(c3nc(C#N)ncc3Br)C3CCCC3)cc2)CC1
6 | 8.22 | 9.30 | 7.57 | CN1CCN(Cc2ccc(C(=O)NN(c3nc(C#N)ncc3Br)C3CCCCC3)cc2)CC1
7 | 6.96 | 8.70 | 6.98 | CN1CCN(Cc2ccc(C(=O)NN(c3nc(C#N)ncc3Br)C3CCCC3(C)C)cc2)CC1 (stereo not drawn)
8 | 7.35 | 9.05 | 7.17 | CC1CCC(N(NC(=O)c2ccc(CN3CCN(C)CC3)cc2)c2nc(C#N)ncc2Br)C1 (stereo not drawn)
9 | 8.52 | 9.70 | 8.30 | C[C@@H]1CCC[C@H]1N(NC(=O)c1ccc(CN2CCN(C)CC2)cc1)c1nc(C#N)ncc1Br
10 | 7.00 | 7.85 | 5.73 | CN1CCN(Cc2ccc(C(=O)NN(CC3CCCO3)c3nc(C#N)ncc3Br)cc2)CC1 (stereo not drawn)
11 | 7.12 | 8.70 | 6.71 | CC1OCCC1CN(NC(=O)c1ccc(CN2CCN(C)CC2)cc1)c1nc(C#N)ncc1Br (stereo not drawn)
12 | 6.87 | 7.96 | 6.51 | CN1CCN(Cc2ccc(C(=O)NN(CC3CCOCC3)c3nc(C#N)ncc3Br)cc2)CC1
13 | 6.74 | 8.40 | 6.14 | CN1CCN(Cc2ccc(C(=O)NN(Cc3ccco3)c3nc(C#N)ncc3Br)cc2)CC1
14 | 6.88 | 8.70 | 6.48 | CN1CCN(Cc2ccc(C(=O)NN(Cc3ccoc3)c3nc(C#N)ncc3Br)cc2)CC1
15 | 7.77 | 9.05 | 7.23 | CN1CCN(Cc2ccc(C(=O)NN(c3nc(C#N)ncc3Br)C3CCOCC3)cc2)CC1
16 | 7.59 | > 9.30 | 7.55 | CC(=O)N1CCC(N(NC(=O)c2ccc(CN3CCN(C)CC3)cc2)c2nc(C#N)ncc2Br)CC1
17 | 7.06 | 8.10 | 5.88 | CC(=O)NC1CCC(N(NC(=O)c2ccc(CN3CCN(C)CC3)cc2)c2nc(C#N)ncc2Br)CC1 (stereo not drawn)
18 | 7.49 | > 9.30 | 7.60 | CCCN1CCN(c2ccc(C(=O)NN(CC(C)C)c3nc(C#N)ncc3Br)cc2)CC1
19 | 7.49 | > 9.70 | 7.48 | CC(C)CN(NC(=O)c1ccc(N2CCN(C)CC2)cc1)c1nc(C#N)ncc1Br
20 | 6.84 | 8.52 | 6.21 | CC(C)CN(NC(=O)c1ccc(OCCN2CCOCC2)cc1)c1nc(C#N)ncc1Br
21 | 7.05 | 8.70 | 6.06 | CC(C)CN(NC(=O)c1ccc(OCCN2CCOCC2)cc1)c1nc(C#N)ncc1Cl
22 | 7.28 | 9.70 | 5.82 | CC(C)CN(NC(=O)c1ccc(N2CCOCC2)nc1)c1nc(C#N)ncc1Br
23 | 7.92 | 9.15 | 7.68 | CC(C)CN(NC(=O)c1ccc(CN2CCN(C)CC2)o1)c1nc(C#N)ncc1Br
24 | 7.92 | 9.70 | 8.00 | CC(C)CN(NC(=O)c1ccc(CN2CCN(C)CC2)s1)c1nc(C#N)ncc1Br
25 | 7.34 | 9.00 | 7.48 | CC(C)CN(NC(=O)c1cc(CN2CCN(C)CC2)on1)c1nc(C#N)ncc1Br
26 | 7.21 | 9.40 | 7.32 | CC(C)CN(NC(=O)c1cc2cccc(CN3CCN(C)CC3)c2o1)c1nc(C#N)ncc1Br
